Converted amounts (≈) assume the structure as drawn.
How the values were obtained:
Format in all cases: functional
[1] = system: Mycobacterium tuberculosis; assay: Antitubercular activity against isoniazid/ethambutol-resistant Mycobacterium tuberculosis isolate CDCT27 harboring katG mutant gene after 7 days by resazurin dye based assay
Outline: (§1)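 Resazurin microtiter MIC in 7H9 with 10% ADC. Two-fold dilutions from 1 mg/mL DMSO stocks span 25.0–0.05, 10.0–0.02 or 0.02–0.0004 µg/mL, with 2.5% DMSO final. Inoculum is bead-declumped culture grown in 7H9/10% OADC/0.05% Tween 80, diluted to OD600 0.006. Plates run 7 days at 37 °C, then 0.01% resazurin for 48 h. MIC is the lowest concentration preventing the blue-to-pink change. Three independent tests.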

[2] = system: Mycobacterium tuberculosis; assay: Antitubercular activity against multidrug-resistant Mycobacterium tuberculosis isolate CDCT16 harboring rpoB/katG/inhA mutant gene after 7 days by resazurin dye based assay; outline: as §1
[3] = system: Mycobacterium tuberculosis; assay: Antitubercular activity against multidrug-resistant Mycobacterium tuberculosis isolate CDCT10 harboring rpoB/katG mutant gene after 7 days by resazurin dye based assay; outline: as §1
[4] = system: Mycobacterium tuberculosis; assay: Antitubercular activity against Mycobacterium tuberculosis isolate CDCT28 harboring rpoB mutant gene after 7 days by resazurin dye based assay; outline: as §1

With `C[C@H]1CC[C@H](NC(=O)CSc2nc3ccccc3c(=O)[nH]2)CC1` the MIC [1] was 0.12 µM (≈ 0.0398 µg/mL), the MIC [2] was 0.24 µM (≈ 0.0795 µg/mL) and the MIC [3] was 0.12 µM (≈ 0.0398 µg/mL). The MIC [4] was 0.12 µM (≈ 0.0398 µg/mL).

In the case of `CC1CCCCC1NC(=O)CSc1nc2ccccc2c(=O)[nH]1` (configuration not stated), the MIC [1] was 0.96 µM (≈ 0.318 µg/mL), the MIC [2] was 3.9 µM (≈ 1.29 µg/mL) and the MIC [3] was 0.95 µM (≈ 0.315 µg/mL). For the same molecule, the MIC [4] was 1.9 µM (≈ 0.63 µg/mL).

Work on `O=C(CSc1nc2ccccc2c(=O)[nH]1)NCC1CCCCC1` yielded an MIC [1] of 0.48 µM (≈ 0.159 µg/mL), an MIC [2] of 0.93 µM (≈ 0.308 µg/mL) and an MIC [3] of 0.93 µM (≈ 0.308 µg/mL). The MIC [4] was 0.93 µM (≈ 0.308 µg/mL).

`NNC(=O)c1ccncc1` [ISONIAZID] gave an MIC [1] of 182.3 µM (≈ 25 µg/mL), an MIC [2] of over 729.2 µM and an MIC [3] of 45.6 µM (≈ 6.25 µg/mL). The MIC [4] was 2.84 µM (≈ 0.389 µg/mL).

Work on `CC1CCC(NC(=O)CSc2nc3ccccc3c(=O)[nH]2)CC1` (configuration not stated) yielded an MIC [1] of 0.12 µM (≈ 0.0398 µg/mL), an MIC [2] of 0.48 µM (≈ 0.159 µg/mL) and an MIC [3] of 0.24 µM (≈ 0.0795 µg/mL). The MIC [4] was 0.24 µM (≈ 0.0795 µg/mL).

Molecule `O=C(CSc1nc2ccccc2c(=O)[nH]1)NC1CCCCCC1` has an MIC [1] of 0.24 µM (≈ 0.0795 µg/mL), an MIC [2] of 0.93 µM (≈ 0.308 µg/mL) and an MIC [3] of 0.48 µM (≈ 0.159 µg/mL). It also gave an MIC [4] of 0.48 µM (≈ 0.159 µg/mL).

Work on `CC1CCCC(NC(=O)CSc2nc3ccccc3c(=O)[nH]2)C1` (configuration not stated) yielded an MIC [1] of 0.24 µM (≈ 0.0795 µg/mL), an MIC [2] of 0.9 µM (≈ 0.298 µg/mL) and an MIC [3] of 0.94 µM (≈ 0.312 µg/mL). The MIC [4] was 0.93 µM (≈ 0.308 µg/mL).

`O=C(CSc1nc2ccccc2c(=O)[nH]1)NC1CCCCC1` showed an MIC [1] of 0.25 µM (≈ 0.0794 µg/mL), an MIC [2] of 0.97 µM (≈ 0.308 µg/mL) and an MIC [3] of 0.5 µM (≈ 0.159 µg/mL). It also gave an MIC [4] of 0.5 µM (≈ 0.159 µg/mL).
